Assay [1] concerns HeLa. In words: Cytotoxicity against human HeLa cells after 72 hrs by alamar blue assay. The format is functional, cell-based. A digest of the protocol: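 HeLa cells were seeded at densities allowing growth through 72 h of compound exposure at 37 °C, 5% CO2. Viability was read by Alamar Blue (resazurin) reduction. Replicate assays were averaged, and IC50 was taken from concentration-effect curves.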

For assay [2], the target named is T1, Histone deacetylase (Homo sapiens) (UniProt Q13547+O15379+Q9UBN7+Q92769+Q9UQL6+Q8WUI4+Q9BY41+Q96DB2+P56524+Q9UKV0+Q969S8). Put plainly: Inhibition of nuclear HDAC isolated from human HeLa cells at 30 uM. It counts as cell-free.
For assay [3], the target named is T2, Histone deacetylase 1 (Homo sapiens, UniProt Q13547). Put plainly: Inhibition of recombinant HDAC1 expressed in HEK293 cells. The format is cell-based.
Assay [4] has as its target T3, Protein deacetylase HDAC6 (Homo sapiens, UniProt Q9UBN7).
T3 sequence (Q9UBN7 whole entry): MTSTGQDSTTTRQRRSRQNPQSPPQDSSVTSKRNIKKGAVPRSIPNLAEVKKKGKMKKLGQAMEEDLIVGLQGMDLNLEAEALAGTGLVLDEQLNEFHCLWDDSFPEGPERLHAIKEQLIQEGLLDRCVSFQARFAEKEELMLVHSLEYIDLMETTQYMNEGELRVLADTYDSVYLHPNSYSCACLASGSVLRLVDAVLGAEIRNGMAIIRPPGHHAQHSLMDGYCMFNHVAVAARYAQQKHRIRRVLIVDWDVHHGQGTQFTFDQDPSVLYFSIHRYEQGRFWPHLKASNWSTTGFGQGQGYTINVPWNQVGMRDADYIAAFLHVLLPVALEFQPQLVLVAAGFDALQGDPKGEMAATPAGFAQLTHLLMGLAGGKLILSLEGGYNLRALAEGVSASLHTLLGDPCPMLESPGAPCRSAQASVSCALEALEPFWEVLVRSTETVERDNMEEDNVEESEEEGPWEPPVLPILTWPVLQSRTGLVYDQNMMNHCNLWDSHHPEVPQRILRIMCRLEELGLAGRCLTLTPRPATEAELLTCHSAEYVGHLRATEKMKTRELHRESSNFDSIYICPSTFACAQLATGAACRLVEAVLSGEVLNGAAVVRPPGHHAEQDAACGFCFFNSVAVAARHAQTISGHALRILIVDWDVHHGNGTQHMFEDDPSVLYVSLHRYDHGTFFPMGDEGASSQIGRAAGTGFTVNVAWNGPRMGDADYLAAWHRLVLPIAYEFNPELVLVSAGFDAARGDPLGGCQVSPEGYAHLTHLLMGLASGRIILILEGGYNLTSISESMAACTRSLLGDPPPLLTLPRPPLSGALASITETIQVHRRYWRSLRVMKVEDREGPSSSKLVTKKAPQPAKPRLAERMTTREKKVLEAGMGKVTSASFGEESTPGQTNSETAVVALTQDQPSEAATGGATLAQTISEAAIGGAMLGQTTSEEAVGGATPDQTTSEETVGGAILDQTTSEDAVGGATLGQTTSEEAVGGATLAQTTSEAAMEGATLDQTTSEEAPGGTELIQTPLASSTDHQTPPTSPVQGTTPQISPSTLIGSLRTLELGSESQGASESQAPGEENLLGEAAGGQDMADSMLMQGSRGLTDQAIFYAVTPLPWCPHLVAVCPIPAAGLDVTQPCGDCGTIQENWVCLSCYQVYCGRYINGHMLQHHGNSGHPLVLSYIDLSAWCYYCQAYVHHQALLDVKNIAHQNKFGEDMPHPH
Put plainly: Inhibition of recombinant HDAC6 expressed in HEK293 cells. It counts as cell-based.

Assay [5] addresses Histone deacetylase. In words: Inhibition of nuclear HDAC isolated from human HeLa cells. It counts as cell-based.
Assay [6] has as its target Histone deacetylase. In words: Inhibition of HDAC in human HeLa cells. The format is cell-based.
For assay [7], the target named is T2, Histone deacetylase 1. In words: Inhibition of recombinant HDAC1 expressed in HEK293 cells using variable substrate concentration by Lineweaver-Burke plot. The format is cell-based. A digest of the protocol: (§1)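 Inhibitor was used at 1/4, 1/2, 1, 2 and 4 times the IC50-derived concentration. Ki was obtained from Lineweaver-Burk plots, with y-axis intersection indicating substrate competition.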

Assay [8] has as its target T1, Histone deacetylase (Homo sapiens). In words: Inhibition of HDAC in human HeLa cells assessed as induction of p21waf1 at 50 uM after 24 hrs by Western blotting. It counts as cell-based. The gist of the method:
(§2)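 HeLa cells were treated with compound at 5 and 50 µM for 24 h, then lysed in Tris pH 8 RIPA-type buffer. Equal protein amounts were separated by SDS-PAGE and blotted to PVDF. Blots were probed for acetylated histone H3 K1-20 and p21waf1, then reprobed for β-actin as loading control.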

Assay [9] shares this target. In words: Inhibition of HDAC in human HeLa cells assessed as induction of histone H3 hyperacetylation at 50 uM after 24 hrs by Western blotting. The format is cell-based. A digest of the protocol: as §2
On the technique in general: Immunoblotting shows a protein as a band on a membrane.

Assay [10] shares this target. Put plainly: Inhibition of nuclear HDAC isolated from human HeLa cells at 32 uM. The format is cell-free.
Assay [11] deals with T2, Histone deacetylase 1. Put plainly: Inhibition of recombinant HDAC1 expressed in HEK293 cells at 32 uM. It counts as cell-based.
The target of assay [12] is T4, Protein deacetylase HDAC6 (Homo sapiens) (UniProt Q9UBN7).
T4 sequence (whole entry): T3 sequence (Q9UBN7 whole entry)
In words: Inhibition of recombinant HDAC6 expressed in HEK293 cells at 32 uM. The format is cell-based.

Assay [13] concerns the target T1, Histone deacetylase (Homo sapiens). Put plainly: Inhibition of HDAC in human HeLa cells at 50 uM. The format is cell-based. A digest of the protocol: (§3)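 HeLa cells were seeded at 5 × 10^3/well, grown for 24 h, and exposed to compound for 3 h. Cell-permeable Boc-K(Ac)-AMC was added for a further 3 h. Lysis/developer buffer containing trypsin and 10 µM TSA followed, with 3 h incubation. AMC fluorescence was read at ex 355/em 460 nm, and % inhibition was given at the stated concentration.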

The target is the same in assay [14]. Put plainly: Inhibition of HDAC in human HeLa cells at 32 uM. The format is cell-based. The gist of the method: as §3
Assay [15] deals with HeLa. In words: Cytotoxicity against human HeLa cells at 50 uM after 72 hrs by alamar blue assay. It counts as functional.
The target in assay [16] is T2, Histone deacetylase 1. In words: Inhibition of recombinant HDAC1 expressed in HEK293 cells at 30 uM. The format is cell-based.
For assay [17], the target named is T3, Protein deacetylase HDAC6. In words: Inhibition of recombinant HDAC6 expressed in HEK293 cells using variable substrate concentration by Lineweaver-Burke plot. It counts as cell-based. The gist of the method: as §1
Assay [18] deals with T4, Protein deacetylase HDAC6 (Homo sapiens). Put plainly: Inhibition of HDAC6 in human A549 NSCLC cells assessed as induction of alpha-tubulin hyperacetylation at 10 uM after 24 hrs by Western blotting. The format is cell-based. A digest of the protocol:
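A549 NSCLC cells were exposed to compound for 24 h and lysed. Western blots were probed for acetylated α-tubulin and acetylated histone H3 K1-20, then reprobed with histone H3 and α-tubulin antibodies as controls.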

Usually IC50 stands for the midpoint of a concentration-inhibition curve. In general, inhibition refers to the relative decrease from the control value, in per cent. Broadly, the Ki is the dissociation constant of the complex between target and ligand, obtained from inhibition or displacement.

Activity calls are given as the source filed them. The rule behind the calls is not given here.

T2 sequence (Q13547 whole entry): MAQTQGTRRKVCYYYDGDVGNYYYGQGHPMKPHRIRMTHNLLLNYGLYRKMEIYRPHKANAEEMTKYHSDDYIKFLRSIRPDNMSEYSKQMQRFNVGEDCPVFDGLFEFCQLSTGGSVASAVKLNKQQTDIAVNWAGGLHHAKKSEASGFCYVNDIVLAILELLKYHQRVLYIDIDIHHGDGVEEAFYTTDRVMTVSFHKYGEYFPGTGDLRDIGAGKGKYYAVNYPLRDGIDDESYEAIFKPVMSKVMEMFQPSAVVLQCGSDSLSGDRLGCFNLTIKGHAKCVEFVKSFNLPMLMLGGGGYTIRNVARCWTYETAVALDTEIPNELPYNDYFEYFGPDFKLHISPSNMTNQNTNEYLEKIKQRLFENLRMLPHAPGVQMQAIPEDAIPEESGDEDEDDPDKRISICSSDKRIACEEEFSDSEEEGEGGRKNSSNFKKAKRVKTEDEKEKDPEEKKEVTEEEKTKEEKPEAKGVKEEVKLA

Take `CCNC(=S)NCC(=O)c1ccc(OC)cc1`: the IC50 with HeLa [1] worked out at 5.81 µM. For the same compound, the inhibition in [2] is -6%.
Take `CCSC(=S)SCC(=O)c1ccc(CC(=O)NCCOc2ccccc2)s1`: the IC50 came out at 0.385 µM at Histone deacetylase 1 [3]; 0.204 µM in [4]; 0.018 µM against Histone deacetylase [5]; 0.624 µM against Histone deacetylase [6]; 5.78 µM in the assay on HeLa [1]. In addition, the inhibitory constant (Ki) at Histone deacetylase 1 [7] turned out to be 0.46 µM.
With `CCSC(=S)SCC(=O)c1cccc(S(=O)(=O)Nc2ccc3c(c2)OCO3)c1`, the half-inhibitory concentration (IC50) is 0.501 µM on Histone deacetylase 1 [3]; 0.431 µM in [4]; 0.014 µM on Histone deacetylase [5]; 1.86 µM at Histone deacetylase [6]; 9.18 µM in the assay with HeLa [1]. Besides, the result in assay [8] and in assay [9] was Active.
In turn, `CCSC(=S)OCC(=O)c1ccc(OC)cc1` registered an IC50 with HeLa [1] of 2.99 µM. Also, the inhibition was determined as 16% in assay [10], 6% on Histone deacetylase 1 [11], 16% in [12] and 28% in [13].
Regarding `COc1ccc(C(=O)CSC(=S)N2CCOCC2)cc1`, the inhibition is 2% in assay [10], 0% on Histone deacetylase 1 [11], -2% in assay [12] and 0% in assay [14].
As to `CCSC(=S)SCC(=O)c1ccc(C(=O)Nc2ccc(Cl)cc2)cc1`, the IC50 in assay [4] was 1.45 µM; at Histone deacetylase [5] it was 0.079 µM. Further, the inhibition at 50 µM in the assay on HeLa [15] came to 0%. Further, on Histone deacetylase 1 [16], the inhibition was found to be 1%.
Regarding `CCSC(=S)SCC(=O)c1cccc(NC(=O)c2ccccc2)c1`, the IC50 at Histone deacetylase 1 [3] is 1.22 µM; in [4], 0.065 µM; on Histone deacetylase [5], 0.12 µM; against Histone deacetylase [6], 0.964 µM; in the assay with HeLa [1], 8.23 µM. Moreover, in assay [17], the inhibition constant (Ki) was determined as 0.11 µM. Also, the result in assay [18] was Active.

Source of the values: ChEMBL document CHEMBL1155020, “Trithiocarbonates as a novel class of HDAC inhibitors: SAR studies, isoenzyme selectivity, and pharmacological profiles” (J Med Chem, 2008).
